Experimental data taken from ChEMBL document CHEMBL3593207, “Imidazole clubbed 1,3,4-oxadiazole derivatives as potential antifungal agents” (2015).
≈ marks a conversion by molar mass, not a printed value.

Columns and labels:
Candida albicans [1] = test: Antifungal activity against Candida albicans ATCC 10261 at MIC after 48 hrs by disc diffusion assay; format: functional
Summary of the method: (§1)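 Cells (10^3 cells ml−1) grown in YPD were mixed into molten agar (~40 °C) and poured into 100-mm plates. Filter discs (4 mm) were spotted with 10 µl of compound at 1/2 × MIC, MIC or 2 × MIC. Fluconazole and 1% DMSO were the controls. Plates were incubated at 37 °C for 48 h and inhibition zone diameters recorded in mm.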

Candida tropicalis [2] = test: Antifungal activity against clinical isolates of Candida tropicalis 2029 at MIC after 48 hrs by disc diffusion assay; format: functional; summary of the method: as §1
Candida tropicalis [3] = test: Cytotoxicity against Candida tropicalis ATCC 750 at 1/2 MIC after 24 hrs by WST1 assay
Candida albicans [4] = test: Cytotoxicity against Candida albicans ATCC 10261 at 1/4 MIC after 24 hrs by WST1 assay; format: functional
Summary of the method: (§2)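 Candida cells were exposed to MIC and sub-MIC levels for 24 h in microplates, then to WST-1/CEC dye for 30 min at 37 °C. Plates were shaken 1 min and the reaction stopped with 1% SDS. Formazan was read at 450 nm. % cytotoxicity = 100 × (cell control − experimental)/cell control. Triplicates, mean ± SD.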

Candida tropicalis [5] = test: Cytotoxicity against Candida tropicalis ATCC 750 at MIC after 24 hrs by WST1 assay
Candida albicans [6] = test: Inhibition of ergosterol biosynthesis in Candida albicans 2779 assessed as ergosterol content at MIC after 16 hrs by spectrophotometer analysis; format: functional; parameters: scale not given: the % may be the effect or the level left
Summary of the method: (§3)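 Cells were pelleted and washed, and wet weight taken. Pellets were saponified in 25% alcoholic KOH at 85 °C for 1 h. Sterols were extracted into n-heptane/water. Ergosterol content is expressed relative to untreated control cells.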

Candida albicans [7] = test: Inhibition of ergosterol biosynthesis in Candida albicans 2323 assessed as ergosterol content at MIC after 16 hrs by spectrophotometer analysis; format: functional; parameters: scale not given: the % may be the effect or the level left; summary of the method: as §3
Candida albicans [8] = test: Antifungal activity against clinical isolates of Candida albicans 2323 at half MIC after 48 hrs by disc diffusion assay; format: functional; summary of the method: as §1
Candida tropicalis [9] = test: Antifungal activity against clinical isolates of Candida tropicalis 2356 at MIC after 48 hrs by disc diffusion assay; format: functional; summary of the method: as §1
Candida tropicalis [10] = test: Inhibition of ergosterol biosynthesis in Candida tropicalis 2029 assessed as ergosterol content at MIC after 16 hrs by spectrophotometer analysis; format: functional; parameters: scale not given: the % may be the effect or the level left; summary of the method: as §3
Candida albicans [11] = test: Cytotoxicity against Candida albicans ATCC 10261 at 1/2 MIC after 24 hrs by WST1 assay; format: functional; summary of the method: as §2
Candida albicans [12] = test: Antifungal activity against clinical isolates of Candida albicans 2367 at half MIC after 48 hrs by disc diffusion assay; format: functional; summary of the method: as §1
Candida albicans [13] = test: Antifungal activity against clinical isolates of Candida albicans 2367 at 2 times MIC after 48 hrs by disc diffusion assay; format: functional; summary of the method: as §1
Candida albicans [14] = test: Cytotoxicity against clinical isolates of Candida albicans 2779 at 1/4 MIC after 24 hrs by WST1 assay; format: functional; summary of the method: as §2
Candida albicans [15] = test: Inhibition of ergosterol biosynthesis in Candida albicans ATCC 10261 assessed as ergosterol content at 1/2 MIC after 16 hrs by spectrophotometer analysis; format: functional; parameters: scale not given: the % may be the effect or the level left; summary of the method: as §3
Candida tropicalis [16] = test: Inhibition of ergosterol biosynthesis in Candida tropicalis ATCC 750 assessed as ergosterol content at 1/2 MIC after 16 hrs by spectrophotometer analysis; format: functional; parameters: scale not given: the % may be the effect or the level left; summary of the method: as §3
Candida tropicalis [17] = test: Antifungal activity against Candida tropicalis ATCC 750 at half MIC after 48 hrs by disc diffusion assay; format: functional; summary of the method: as §1
Candida albicans [18] = test: Antifungal activity against Candida albicans ATCC 10261 at 2 times MIC after 48 hrs by disc diffusion assay; format: functional; summary of the method: as §1
Candida albicans [19] = test: Antifungal activity against clinical isolates of Candida albicans 2779 by broth microdilution assay; format: functional
Summary of the method: (§4)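 CLSI M27-A3 broth microdilution. Compounds diluted to 1 mg/ml in 1% DMSO. Fluconazole (1 mg/ml) served as positive control, 1% DMSO as vehicle control, with media and culture controls. Triplicate at each concentration, repeated thrice. Inocula came from YPDA stocks subcultured in broth for 48 h at 37 °C.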

Candida tropicalis [20] = test: Antifungal activity against clinical isolates of Candida tropicalis 2029 by broth microdilution assay; format: functional; summary of the method: as §4
Candida albicans [21] = test: Antifungal activity against clinical isolates of Candida albicans 2779 at 2 times MIC after 48 hrs by disc diffusion assay; format: functional; summary of the method: as §1
Candida albicans [22] = test: Antifungal activity against clinical isolates of Candida albicans 2323 at MIC after 48 hrs by disc diffusion assay; format: functional; summary of the method: as §1
Candida tropicalis [23] = test: Antifungal activity against clinical isolates of Candida tropicalis 2356 at 2 times MIC after 48 hrs by disc diffusion assay; format: functional; summary of the method: as §1
Candida albicans [24] = test: Antifungal activity against clinical isolates of Candida albicans 2779 at MIC after 48 hrs by disc diffusion assay; format: functional; summary of the method: as §1
Candida albicans [25] = test: Antifungal activity against clinical isolates of Candida albicans 2367 by broth microdilution assay; format: functional; summary of the method: as §4
Candida albicans [26] = test: Inhibition of ergosterol biosynthesis in Candida albicans 2367 assessed as ergosterol content at MIC after 16 hrs by spectrophotometer analysis; format: functional; parameters: scale not given: the % may be the effect or the level left; summary of the method: as §3
Candida tropicalis [27] = test: Antifungal activity against clinical isolates of Candida tropicalis 2356 at half MIC after 48 hrs by disc diffusion assay; format: functional; summary of the method: as §1
Candida albicans [28] = test: Antifungal activity against clinical isolates of Candida albicans 2779 at half MIC after 48 hrs by disc diffusion assay; format: functional; summary of the method: as §1
Candida tropicalis [29] = test: Inhibition of ergosterol biosynthesis in Candida tropicalis 2356 assessed as ergosterol content at MIC after 16 hrs by spectrophotometer analysis; format: functional; parameters: scale not given: the % may be the effect or the level left; summary of the method: as §3
Candida tropicalis [30] = test: Inhibition of ergosterol biosynthesis in Candida tropicalis 2356 assessed as ergosterol content at 1/2 MIC after 16 hrs by spectrophotometer analysis; format: functional; parameters: scale not given: the % may be the effect or the level left; summary of the method: as §3
Candida albicans [31] = test: Inhibition of ergosterol biosynthesis in Candida albicans 2779 assessed as ergosterol content at 1/2 MIC after 16 hrs by spectrophotometer analysis; format: functional; parameters: scale not given: the % may be the effect or the level left; summary of the method: as §3
Candida albicans [32] = test: Antifungal activity against clinical isolates of Candida albicans 2323 by broth microdilution assay; format: functional; summary of the method: as §4
Candida albicans [33] = test: Antifungal activity against Candida albicans ATCC 10261 at half MIC after 48 hrs by disc diffusion assay; format: functional; summary of the method: as §1
Candida albicans [34] = test: Antifungal activity against Candida albicans ATCC 10261 by broth microdilution assay; format: functional; summary of the method: as §4
Candida albicans [35] = test: Antifungal activity against clinical isolates of Candida albicans 2323 at 2 times MIC after 48 hrs by disc diffusion assay; format: functional; summary of the method: as §1
Candida tropicalis [36] = test: Antifungal activity against Candida tropicalis ATCC 750 by broth microdilution assay; format: functional; summary of the method: as §4
Candida tropicalis [37] = test: Inhibition of ergosterol biosynthesis in Candida tropicalis ATCC 750 assessed as ergosterol content at MIC after 16 hrs by spectrophotometer analysis; format: functional; parameters: scale not given: the % may be the effect or the level left
Summary of the method: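 Cells were harvested, washed, and wet pellet weight recorded. Pellets were saponified in 3 mL 25% alcoholic KOH at 85 °C for 1 h, then sterols extracted into n-heptane. Ergosterol is expressed relative to untreated control cells.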

Candida tropicalis [38] = test: Cytotoxicity against Candida tropicalis ATCC 750 at 1/4 MIC after 24 hrs by WST1 assay
Candida tropicalis [39] = test: Inhibition of ergosterol biosynthesis in Candida tropicalis 2029 assessed as ergosterol content at 1/2 MIC after 16 hrs by spectrophotometer analysis; format: functional; parameters: scale not given: the % may be the effect or the level left; summary of the method: as §3
Candida albicans [40] = test: Antifungal activity against clinical isolates of Candida albicans 2367 at MIC after 48 hrs by disc diffusion assay; format: functional; summary of the method: as §1
Candida albicans [41] = test: Cytotoxicity against Candida albicans ATCC 10261 at MIC after 24 hrs by WST1 assay; format: functional; summary of the method: as §2
Candida tropicalis [42] = test: Antifungal activity against Candida tropicalis ATCC 750 at MIC after 48 hrs by disc diffusion assay; format: functional; summary of the method: as §1
Candida tropicalis [43] = test: Antifungal activity against clinical isolates of Candida tropicalis 2356 by broth microdilution assay; format: functional; summary of the method: as §4
Candida tropicalis [44] = test: Antifungal activity against Candida tropicalis ATCC 750 at 2 times MIC after 48 hrs by disc diffusion assay; format: functional; summary of the method: as §1
Candida albicans [45] = test: Inhibition of ergosterol biosynthesis in Candida albicans 2323 assessed as ergosterol content at 1/2 MIC after 16 hrs by spectrophotometer analysis; format: functional; parameters: scale not given: the % may be the effect or the level left; summary of the method: as §3
Candida tropicalis [46] = test: Antifungal activity against clinical isolates of Candida tropicalis 2029 at 2 times MIC after 48 hrs by disc diffusion assay; format: functional; summary of the method: as §1
Candida albicans [47] = test: Inhibition of ergosterol biosynthesis in Candida albicans ATCC 10261 assessed as ergosterol content at MIC after 16 hrs by spectrophotometer analysis; format: functional; parameters: scale not given: the % may be the effect or the level left; summary of the method: as §3
Candida albicans [48] = test: Inhibition of ergosterol biosynthesis in Candida albicans 2367 assessed as ergosterol content at 1/2 MIC after 16 hrs by spectrophotometer analysis; format: functional; parameters: scale not given: the % may be the effect or the level left; summary of the method: as §3
Candida tropicalis [49] = test: Antifungal activity against clinical isolates of Candida tropicalis 2029 at half MIC after 48 hrs by disc diffusion assay; format: functional; summary of the method: as §1

`CCc1ccnc(-c2nccn2Cc2nnc(-c3ccc([N+](=O)[O-])cc3)o2)c1` was tested, and the “inhibition zone (IZ)” value (Candida albicans [1]) was 11 mm, the “inhibition zone (IZ)” value (Candida tropicalis [2]) was 8 mm and the Activity (Candida tropicalis [3]) was 35.57%. For the same molecule, the Activity (Candida albicans [4]) was 16.88%, the Activity (Candida tropicalis [5]) was 57.94% and the Activity (Candida albicans [6]) was 89%. The Activity (Candida albicans [7]) was 87%, the “inhibition zone (IZ)” value (Candida albicans [8]) was 0 mm and the “inhibition zone (IZ)” value (Candida tropicalis [9]) was 4 mm. For the same molecule, the Activity (Candida tropicalis [10]) was 89%, the Activity (Candida albicans [11]) was 35.57% and the “inhibition zone (IZ)” value (Candida albicans [12]) was 1 mm. For the same molecule, the “inhibition zone (IZ)” value (Candida albicans [13]) was 8 mm, the Activity (Candida albicans [14]) was 8.02% and the Activity (Candida albicans [15]) was 43%. For the same molecule, the Activity (Candida tropicalis [16]) was 57%, the “inhibition zone (IZ)” value (Candida tropicalis [17]) was 1 mm and the “inhibition zone (IZ)” value (Candida albicans [18]) was 15 mm. For the same molecule, the MIC (Candida albicans [19]) was 32 µg/mL (≈ 85 µM), the MIC (Candida tropicalis [20]) was 16 µg/mL (≈ 42.5 µM) and the “inhibition zone (IZ)” value (Candida albicans [21]) was 11 mm. The “inhibition zone (IZ)” value (Candida albicans [22]) was 5 mm, the “inhibition zone (IZ)” value (Candida tropicalis [23]) was 9 mm and the “inhibition zone (IZ)” value (Candida albicans [24]) was 8 mm. The MIC (Candida albicans [25]) was 16 µg/mL (≈ 42.5 µM), the Activity (Candida albicans [26]) was 86% and the “inhibition zone (IZ)” value (Candida tropicalis [27]) was 1 mm. For the same molecule, the “inhibition zone (IZ)” value (Candida albicans [28]) was 2 mm, the Activity (Candida tropicalis [29]) was 91% and the Activity (Candida tropicalis [30]) was 59%. For the same molecule, the Activity (Candida albicans [31]) was 45%, the MIC (Candida albicans [32]) was 16 µg/mL (≈ 42.5 µM) and the “inhibition zone (IZ)” value (Candida albicans [33]) was 3 mm. The MIC (Candida albicans [34]) was 8 µg/mL (≈ 21.3 µM), the “inhibition zone (IZ)” value (Candida albicans [35]) was 9 mm and the MIC (Candida tropicalis [36]) was 16 µg/mL (≈ 42.5 µM). It also gave an Activity (Candida tropicalis [37]) of 100%, an Activity (Candida tropicalis [38]) of 15.6% and an Activity (Candida tropicalis [39]) of 52%. The “inhibition zone (IZ)” value (Candida albicans [40]) was 5 mm, the Activity (Candida albicans [41]) was 57.94% and the “inhibition zone (IZ)” value (Candida tropicalis [42]) was 9 mm. For the same molecule, the MIC (Candida tropicalis [43]) was 64 µg/mL (≈ 170 µM), the “inhibition zone (IZ)” value (Candida tropicalis [44]) was 14 mm and the Activity (Candida albicans [45]) was 31%. For the same molecule, the “inhibition zone (IZ)” value (Candida tropicalis [46]) was 12 mm, the Activity (Candida albicans [47]) was 99% and the Activity (Candida albicans [48]) was 47%. The “inhibition zone (IZ)” value (Candida tropicalis [49]) was 3 mm.
